According to ChEMBL document CHEMBL1777776, “Identification of 2-mercaptohexanoic acids as dual inhibitors of 5-lipoxygenase and microsomal prostaglandin E₂ synthase-1” (Bioorg Med Chem, 2011):

Columns and labels:
[1] = molecular target: T1, Prostaglandin G/H synthase 1 (Ovis aries) (UniProt P05979); assay: Inhibition of ovine COX1 assessed as residual activity at 10 uM after 5 mins
T1 sequence (whole entry): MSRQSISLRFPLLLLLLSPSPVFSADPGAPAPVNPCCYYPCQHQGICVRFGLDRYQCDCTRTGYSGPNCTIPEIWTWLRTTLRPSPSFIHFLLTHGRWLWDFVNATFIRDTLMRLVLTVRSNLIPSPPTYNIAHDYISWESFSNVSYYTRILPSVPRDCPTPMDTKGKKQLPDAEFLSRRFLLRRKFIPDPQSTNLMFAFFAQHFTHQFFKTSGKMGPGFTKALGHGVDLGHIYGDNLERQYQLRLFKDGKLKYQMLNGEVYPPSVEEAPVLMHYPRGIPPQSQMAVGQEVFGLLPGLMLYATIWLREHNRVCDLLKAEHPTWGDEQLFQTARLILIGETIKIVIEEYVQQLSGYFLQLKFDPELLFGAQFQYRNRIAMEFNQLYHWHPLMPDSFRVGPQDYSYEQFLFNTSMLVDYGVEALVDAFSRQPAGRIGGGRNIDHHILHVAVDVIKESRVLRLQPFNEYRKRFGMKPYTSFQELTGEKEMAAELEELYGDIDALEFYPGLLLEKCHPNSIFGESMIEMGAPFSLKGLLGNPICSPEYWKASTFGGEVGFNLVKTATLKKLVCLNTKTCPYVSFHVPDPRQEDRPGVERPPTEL
Summary of the method: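 Ovine COX-1 (50 units) or human recombinant COX-2 (20 units) in 1 ml 100 mM Tris pH 8 with 5 mM glutathione, 5 µM haemoglobin and 100 µM EDTA. Preincubated with 10 µM compound 5 min at 4 °C, warmed 60 s at 37 °C. Started with AA (5 µM for COX-1, 2 µM for COX-2), run 5 min at 37 °C. 12-HHT extracted and analysed by HPLC. n = 3.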

[2] = molecular target: T2, Cytosolic phospholipase A2 (Homo sapiens) (UniProt P47712); assay: Inhibition of cPLA2 assessed as residual activity at 10 uM after 5 mins
T2 sequence (whole entry): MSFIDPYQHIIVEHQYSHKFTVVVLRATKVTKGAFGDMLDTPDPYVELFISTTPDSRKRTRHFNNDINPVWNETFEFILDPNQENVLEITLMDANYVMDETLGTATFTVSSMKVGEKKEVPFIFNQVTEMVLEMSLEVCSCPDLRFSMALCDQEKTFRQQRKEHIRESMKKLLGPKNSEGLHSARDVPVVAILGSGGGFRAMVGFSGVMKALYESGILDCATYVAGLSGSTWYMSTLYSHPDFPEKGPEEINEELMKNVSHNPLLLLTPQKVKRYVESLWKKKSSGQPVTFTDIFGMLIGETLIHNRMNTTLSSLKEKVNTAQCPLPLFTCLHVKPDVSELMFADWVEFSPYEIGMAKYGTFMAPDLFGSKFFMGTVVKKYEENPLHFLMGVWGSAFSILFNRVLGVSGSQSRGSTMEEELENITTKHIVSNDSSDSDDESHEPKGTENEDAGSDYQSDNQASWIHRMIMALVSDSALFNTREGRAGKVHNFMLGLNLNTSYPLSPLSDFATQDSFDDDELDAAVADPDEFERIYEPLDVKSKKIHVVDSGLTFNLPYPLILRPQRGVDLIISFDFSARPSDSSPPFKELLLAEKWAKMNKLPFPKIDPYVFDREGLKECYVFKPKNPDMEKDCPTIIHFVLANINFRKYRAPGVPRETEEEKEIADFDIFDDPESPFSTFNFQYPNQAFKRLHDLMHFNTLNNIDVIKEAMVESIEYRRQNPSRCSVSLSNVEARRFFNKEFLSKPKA

Prostaglandin E synthase = molecular target: T3, Prostaglandin E synthase (Homo sapiens, UniProt O14684); assay: Inhibition of mPGES-1 in human IL-1beta-stimulated A549 cell microsomes assessed as reduction of PGE2 formation from PGH2 after 15 mins; design: species or system Microsome
T3 sequence (O14684 whole entry): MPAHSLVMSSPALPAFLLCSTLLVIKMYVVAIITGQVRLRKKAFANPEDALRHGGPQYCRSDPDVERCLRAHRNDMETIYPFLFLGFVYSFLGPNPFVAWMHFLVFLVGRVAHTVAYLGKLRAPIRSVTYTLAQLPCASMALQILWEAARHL
Summary of the method: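 Microsomes from A549 cells stimulated 72 h with IL-1β (1 ng/ml), diluted to 50 µg/ml in 0.1 M potassium phosphate pH 7.4 with 2.5 mM glutathione. Preincubated with compound (1% DMSO final) 15 min at 4 °C. Reaction started with 20 µM PGH₂, run 1 min at 4 °C, stopped with FeCl₂/citric acid containing 11β-PGE₂; PGE₂ quantified. Mean of n = 3–5.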

[3] = molecular target: T4, Polyunsaturated fatty acid 5-lipoxygenase (Homo sapiens, UniProt P09917); assay: Inhibition of 5-lipoxygenase in A23187-stimulated human PMNL assessed as enzyme product formation preincubated 15 mins by RP-HPLC analysis in presence of exogenous arachidonic acid
T4 sequence (P09917 whole entry): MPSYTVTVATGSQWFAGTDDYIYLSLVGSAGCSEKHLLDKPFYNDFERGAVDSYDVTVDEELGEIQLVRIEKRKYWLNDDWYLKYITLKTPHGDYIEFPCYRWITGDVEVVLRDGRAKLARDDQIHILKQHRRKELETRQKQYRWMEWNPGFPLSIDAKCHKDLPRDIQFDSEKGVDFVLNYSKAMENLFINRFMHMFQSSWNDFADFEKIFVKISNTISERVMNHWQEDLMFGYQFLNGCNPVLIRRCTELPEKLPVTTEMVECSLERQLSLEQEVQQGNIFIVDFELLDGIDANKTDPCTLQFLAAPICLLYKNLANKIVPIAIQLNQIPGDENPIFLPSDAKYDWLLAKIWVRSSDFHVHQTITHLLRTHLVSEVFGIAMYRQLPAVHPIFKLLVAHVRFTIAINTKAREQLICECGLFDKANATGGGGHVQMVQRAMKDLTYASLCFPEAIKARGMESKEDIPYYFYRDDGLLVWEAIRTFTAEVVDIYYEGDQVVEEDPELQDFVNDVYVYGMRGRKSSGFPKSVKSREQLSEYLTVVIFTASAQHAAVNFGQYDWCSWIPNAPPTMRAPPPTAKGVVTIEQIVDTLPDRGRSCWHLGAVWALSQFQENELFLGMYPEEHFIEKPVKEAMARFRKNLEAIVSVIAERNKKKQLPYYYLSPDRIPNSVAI
Summary of the method: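 Freshly isolated human PMNL (5 × 10⁶/ml PGC buffer: PBS pH 7.4, 1 mg/ml glucose, 1 mM CaCl₂) preincubated with compound 15 min at 37 °C. Stimulated with 2.5 µM A23187 plus exogenous AA for 10 min at 37 °C. Stopped with methanol, PGB₁ added as internal standard, lipoxygenase products analysed by HPLC. Mean of n = 3–5.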

Q: For `CCCCC(Sc1ccc(OCCCOc2ccc(-c3ccccc3)cc2)cc1)C(=O)O` (centres undefined), which Activity [1] is on record?
A: 79.2%

Q: What about the Activity [2] of the same compound?
A: 106%

Q: And the IC50 (Prostaglandin E synthase)?
A: 2200 nM

Q: And the IC50 [3]?
A: 900 nM
